Results: ChEMBL document CHEMBL1123028, “Synthesis and biological effects of novel thiocolchicines. 3. Evaluation of N-acyldeacetylthiocolchicines, N-(alkoxycarbonyl) deacetylthiocolchicines, and O-ethyldemethylthiocolchicines. New synthesis of thiodemecolcine and antileukemic effects of 2-demethyl- and 3-demethylthiocolchicine” (J Med Chem, 1985)

How the values were obtained:
Mus musculus [1] = species: Mus musculus; test: Antitumor activity against P388 lymphocytic leukemia in mice; assay type: functional
Outline: (§1)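 P388 lymphocytic leukemia implanted ip in mice, run to NCI Developmental Therapeutics Program protocols. Treatment given on a QD1 × 9 schedule. T/C = median survival time of treated animals / median survival time of untreated controls × 100. Value reported at the dose level giving the highest T/C. Activity requires duplicate tests with T/C ≥ 120%; a reproducible T/C ≥ 175% counts as significant.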

Mus musculus [2] = species: Mus musculus; test: Compound was evaluated for the antitumor activity against P388 lymphocytic leukemia in mice; assay type: functional; outline: as §1
[3] = (§2) Lethal dose after the intraperitoneal injection in a group of 10 mice; assay type: toxicity, organism-based; conditions: mouse, in vivo, ip
Outline: (§3)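 NIH general purpose mice (ca. 20 g) were given a single ip injection in an Emulphor EL-620 mixture. Groups of 10 were used at each of usually at least five dose levels. One set of 10 mice received the emulphor mixture alone as a control for each compound. Survivors were counted 7 days after injection, and LD50 (mg/kg) with 95% confidence interval was derived by probit analysis.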

Mus musculus [4] = species: Mus musculus; test: MED(minimum effective dose) against P388 lymphocytic leukemia in mice; this dose produced T/C greater than the threshold value of 125; assay type: functional; parameters: unit: mg/kg
Outline: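 P388 leukemia implanted ip in mice, treated on a QD1 × 9 schedule under NCI Developmental Therapeutics Program protocols. Minimum effective dose (mg/kg) taken as the lowest dose giving T/C, as survival of treated versus control animals × 100, above the threshold of 125.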

Mus musculus [5] = species: Mus musculus; test: Compound was evaluated for the antitumor activity against P388 lymphocytic leukemia in mice; T/C = (days test animal live/days control animals live x100); assay type: functional; outline: as §1
Mus musculus [6] = test: as §2; assay type: toxicity, organism-based; conditions: in vivo, ip; outline: as §3
Mus musculus [7] = species: Mus musculus; test: Compound was evaluated for the antitumor activity against P388 lymphocytic leukemia in mice; T/C = days test animal live/days control animals live x100; assay type: functional; outline: as §1
Mus musculus [8] = species: Mus musculus; test: Compound was evaluated for the antitumor activity against P388 lymphocytic leukemia in mice;T/C=days test animal live/days control animals live x100); assay type: functional; outline: as §1

COc1cc2c(c(OC)c1OC)-c1ccc(SC)c(=O)cc1[C@@H](NC(=O)C(F)(F)F)CC2
Dose (Mus musculus [1]): 0.62 mg/kg
T/C (Mus musculus [2]): 148
LD50 [3]: 0.9 mg/kg
MED (Mus musculus [4]): 0.32

CN[C@H]1CCc2cc(OC)c(OC)c(OC)c2-c2ccc(SC)c(=O)cc21
Dose (Mus musculus [1]): 100 mg/kg
T/C (Mus musculus [5]): 131
Binding (Mus musculus [6]): > 100 mg/kg
MED (Mus musculus [4]): 50

CCCCOC(=O)N[C@H]1CCc2cc(OC)c(OC)c(OC)c2-c2ccc(SC)c(=O)cc21
Dose (Mus musculus [1]): 3 mg/kg
T/C (Mus musculus [5]): 142
LD50 [3]: 81 mg/kg
MED (Mus musculus [4]): <3

COc1c(O)cc2c(c1OC)-c1ccc(SC)c(=O)cc1[C@@H](NC(C)=O)CC2
Dose (Mus musculus [1]): 5 mg/kg
T/C (Mus musculus [2]): 194
MED (Mus musculus [4]): 1.25

CCOC(=O)N[C@H]1CCc2cc(OC)c(OC)c(OC)c2-c2ccc(SC)c(=O)cc21
Dose (Mus musculus [1]): 1.5 mg/kg
T/C (Mus musculus [7]): 172
MED (Mus musculus [4]): 0.38

COc1cc2c(c(OC)c1OC)-c1ccc(SC)c(=O)cc1[C@@H](NC=O)CC2
Dose (Mus musculus [1]): 0.75 mg/kg
T/C (Mus musculus [2]): 171
LD50 [3]: 58.2 mg/kg
MED (Mus musculus [4]): <0.75

CCCC(=O)N[C@H]1CCc2cc(OC)c(OC)c(OC)c2-c2ccc(SC)c(=O)cc21
Dose (Mus musculus [1]): 1.5 mg/kg
T/C (Mus musculus [2]): 231
MED (Mus musculus [4]): 0.19

COc1cc2c(c(OC)c1OC)-c1ccc(SC)c(=O)cc1[C@@H](N(C)C(=O)C(F)(F)F)CC2
Dose (Mus musculus [1]): 10 mg/kg
T/C (Mus musculus [5]): 145
LD50 [3]: 18.6 mg/kg
MED (Mus musculus [4]): 5

C=COC(=O)N[C@H]1CCc2cc(OC)c(OC)c(OC)c2-c2ccc(SC)c(=O)cc21
Dose (Mus musculus [1]): 3 mg/kg
T/C (Mus musculus [5]): 152
LD50 [3]: 87.5 mg/kg
MED (Mus musculus [4]): 1.5

COc1cc2c(c(OC)c1OC)-c1ccc(SC)c(=O)cc1[C@@H](NC(=O)c1ccccc1)CC2
Dose (Mus musculus [1]): 2.5 mg/kg
T/C (Mus musculus [5]): 155
LD50 [3]: 40 mg/kg
MED (Mus musculus [4]): <2.5

CCOCC(=O)N[C@H]1CCc2cc(OC)c(OC)c(OC)c2-c2ccc(SC)c(=O)cc21
Dose (Mus musculus [1]): 1.5 mg/kg
T/C (Mus musculus [8]): 229
LD50 [3]: 5.1 mg/kg
MED (Mus musculus [4]): 0.38

COc1cc2c(c(OC)c1O)-c1ccc(SC)c(=O)cc1[C@@H](NC(C)=O)CC2
Dose (Mus musculus [1]): 10 mg/kg
T/C (Mus musculus [2]): 148
LD50 [3]: 68.1 mg/kg
MED (Mus musculus [4]): 2.5

COc1cc2c(c(OC)c1OC)-c1ccc(SC)c(=O)cc1[C@@H](NC(C)=O)CC2 [THIOCOLCHICINE]
Dose (Mus musculus [1]): 0.18 mg/kg
T/C (Mus musculus [2]): 193
MED (Mus musculus [4]): 0.05

COc1cc2c(c(OC)c1OC)-c1ccc(OC)c(=O)cc1[C@@H](NC(C)=O)CC2 [COLCHICINE]
Dose (Mus musculus [1]): 0.5 mg/kg
T/C (Mus musculus [2]): 245
MED (Mus musculus [4]): 0.06

COc1cc2c(c(OC)c1OC)-c1ccc(SC)c(=O)cc1[C@@H](NC(=O)Oc1ccccc1)CC2
Dose (Mus musculus [1]): 5 mg/kg
T/C (Mus musculus [2]): 164
LD50 [3]: > 50 mg/kg
MED (Mus musculus [4]): 2.5
